Vif imaging: HIV Vif inhibition. HEK293T cells, Vif self-association by quenched fluorescence, imaging, 24 h. inhibition, % at 7.49 µM. 340,000 tested, 0.35% active; in the data active means inhibition above about 50%, passing the limit was not always enough; inconclusive means no clear call, values can overlap the other calls; inactive means below about 31%
Statin myotox sup: protects C2C12 myotubes from simvastatin toxicity; ATP luminescence, 48 h; scaled: DMSO 0, geranylgeraniol control 100; rescue of ATP level, % at 7.49 µM; 330,000 tested, 0.78% active; AID 602340;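 active means mean ATP rescue above about 67%, or every replicate alone reaching that limit, limit read from the data, passing the limit was not always enough; inconclusive means no clear call, values can overlap the other calls; inactive means mean under the limit and some replicate under it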;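 further: myotubes were challenged with 10 µM simvastatin during compound exposure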
SR-BI uptake up: activators of SR-BI mediated HDL lipid uptake | activation, % at 12.5 µM | AID 504775 | CHO ldlA[mSR-BI] cells, DiI-HDL uptake fluorescence, 3 h; 100 = double the neutral-control signal | 320,000 tested, 0.096% active;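 active means mean replicate activation of at least 60% and every replicate at or above 60%; inconclusive means mean or all-replicate condition met, but not both; inactive means mean below 60% and not all replicates reaching 60%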
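Material – SR-BI-overexpressing, LDLR-lacking CHO cells · Medium – BSA-supplemented, HEPES-buffered Ham's F12, pH 7.4 · Doses – single concentration · Times – compound with DiI-HDL co-incubation, 3 h at 37 °C · Measured by – bottom-read fluorescence, 550/595 nm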
SR-BI HDL uptake: mouse SR-BI HDL lipid transfer inhibition | Q61009 | ldlA[mSR-BI] CHO cells, DiI-HDL uptake fluorescence, 3 h | inhibition, % at 12.5 µM | 320,000 tested, 0.96% active | AID 488896;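 active means mean replicate inhibition of at least 70% and a set share of replicates each scoring 70 or more; inconclusive means meets just one of the two criteria; inactive means fails both criteria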
Target sequence (Q61009 whole entry, looked up): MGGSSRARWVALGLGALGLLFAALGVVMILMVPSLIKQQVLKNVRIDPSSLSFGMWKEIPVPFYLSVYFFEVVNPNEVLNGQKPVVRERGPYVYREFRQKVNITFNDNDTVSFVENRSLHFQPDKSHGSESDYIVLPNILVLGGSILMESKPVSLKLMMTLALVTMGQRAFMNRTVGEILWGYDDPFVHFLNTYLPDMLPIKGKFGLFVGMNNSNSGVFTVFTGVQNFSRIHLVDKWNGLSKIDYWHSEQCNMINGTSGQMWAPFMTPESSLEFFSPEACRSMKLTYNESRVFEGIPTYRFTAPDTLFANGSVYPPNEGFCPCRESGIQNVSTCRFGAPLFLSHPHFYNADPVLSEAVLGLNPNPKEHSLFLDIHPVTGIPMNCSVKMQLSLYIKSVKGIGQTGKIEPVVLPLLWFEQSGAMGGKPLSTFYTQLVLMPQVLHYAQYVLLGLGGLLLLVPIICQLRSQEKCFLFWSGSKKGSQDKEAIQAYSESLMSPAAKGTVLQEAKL
DiI quench: DiI fluorescence quenching in cell-free counter-screen. shares compounds with SR-BI HDL uptake. cell-free DiI-HDL fluorescence quenching, 30 min. AC50, µM (highest dose often 35 µM). 470 tested, 20% active;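 active means quenching, a falling signal, with AC50 below a set limit tied to the top valid dose, actives reach about 32 µM in these data; inconclusive means no clear call, values can overlap the other calls; inactive means rising signal, and the rest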
Hits are given with their value; – = inactive; ? = inconclusive; · = no result shown. Compounds with a hit are over-represented: about 1.7% of the library has one in this group of screens.

SMILES	Vif imaging	Statin myotox sup	SR-BI uptake up	SR-BI HDL uptake	DiI quench
Cc1ccc(S(=O)(=O)N(C)C[C@H]2Oc3c(NC(=O)Nc4ccccc4)cccc3C(=O)N([C@@H](C)CO)C[C@@H]2C)cc1	·	–	·	·	·
CNC(=O)c1ccc(Nc2nnc(-c3ccc(O)cc3)c3ccccc23)cc1	–	–	–	99	–
COc1ccc(OC)c(CCNC(=O)c2ccc3c(c2)N(Cc2ccccc2)CCS3)c1	–	–	–	76	–
C[C@H]1CN([C@@H](C)CO)C(=O)Cc2cc(NC(=O)Cc3cn(C)c4ccccc34)ccc2O[C@H]1CN(C)C(=O)Nc1ccccc1	·	–	·	·	·
CCCCCCCCOC(=O)CCc1c(C)[nH]c(=S)[nH]c1=O	–	–	–	80	–
CC1Cc2ccccc2N1C(=O)Cn1nnc(-c2ccccc2NC(=O)C2CCC2)n1 (configuration not stated)	–	–	–	79	–
Cc1cc(C(=O)Nc2cccc3c2O[C@@H](CN(C)Cc2ccc4c(c2)OCO4)[C@H](C)CN([C@H](C)CO)C3=O)n(C)n1	·	–	·	·	·
COc1ccccc1NC(=O)Cn1cc(C(=O)C(=O)N2CCOCC2)c2ccccc21	–	–	–	–	·
CCC1=NN(C(=O)c2ccc(Br)cc2)C(O)(c2ccc(C)cc2)C1 (configuration not stated)	–	·	–	–	·
CCOc1ccc(NC(=O)CN2CCN(CC(=O)Nc3ccc(Cl)c(C(F)(F)F)c3)CC2)cc1	–	–	–	–	–
CCOc1ccc(NC(=O)CN2CCN(CC(=O)Nc3cc(OC)cc(OC)c3)CC2)cc1	–	–	–	81	–
Cc1ccc(OCc2cc(C(=O)N3CCCC3)no2)cn1	–	–	–	–	·
O=C1N=C(N2CCCCC2)S/C1=C\c1ccc(Br)cc1	–	–	–	–	·
COC(=O)c1nc(-n2nc(C)cc2C)ccc1Cl	–	–	–	–	·
C[C@H](CO)N1C[C@H](C)[C@H](CN(C)C(=O)NC2CCCCC2)Oc2ccc(NC(=O)CCN3CCOCC3)cc2CC1=O	·	–	·	·	·
C/C(=N\Nc1ccc(C(=O)c2c(C)cc3ccccn23)cc1[N+](=O)[O-])c1ccc(O)cc1	–	–	·	·	·
O=C1/C(=C/c2ccc([N+](=O)[O-])cc2)C=C(c2ccccc2)N1c1ccccc1	–	–	–	–	·
CCOC(=O)N1CCC(NC(=O)c2ccc3c(c2)N(Cc2ccc(F)cc2)CCS3)CC1	–	–	–	72	–
COc1ccc2c(c1)OC[C@H]1[C@H]2N2C(=O)c3cc(Cl)ccc3NC(=O)[C@@]2(C)[C@H]1c1ccccc1	–	–	–	72	–
Cc1c(C(=O)CN2CCCC(C)(C)C2)c2ccccc2n1C	–	–	–	76	–
COc1ccc(CC(=O)Nc2cc3oc4ccccc4c3cc2OC)cc1	–	·	–	–	·
CC(=O)Oc1ccc(C(=O)Cc2ccc3ccccc3n2)c(O)c1C	·	·	–	?	–
CCOC(=O)N1CCC(=NNC(=O)c2cc3ccccc3cc2O)CC1	–	·	–	–	·
COc1cc(-c2nc(-c3cccnc3)no2)cc(OC)c1OC	–	–	–	–	·
CCOC(=O)c1ccc(N=c2scc(C)n2CC)cc1	–	–	–	–	·
SMILES	Vif imaging	Statin myotox sup	SR-BI uptake up	SR-BI HDL uptake	DiI quench
C[C@H](CO)N1C[C@H](C)[C@@H](CN(C)C(=O)Cc2ccccc2)OCCCC[C@H](C)Oc2ccc(NC(=O)Cc3ccccc3)cc2C1=O	·	–	·	·	·
COc1cc(OC)cc(C(=O)N[C@H](C(=O)Nc2nc(-c3ccc(F)c(F)c3)cs2)C(C)C)c1	–	–	–	84	–
COc1cc(-c2ccc3oc(-c4ccsc4)c(C#CC4(O)CCCCC4)c3c2)cc(OC)c1OC	–	–	–	76	·
CC(=O)NCCC1CCN(C(=O)c2cc(COc3ccc(C)nc3)on2)CC1	–	–	–	76	–
C[C@@H](NC(=O)[C@H]1[C@H](CO)[C@H]2Cn3c(cccc3=O)[C@@H]1N2C(=O)C1CC1)c1ccccc1	·	–	·	·	·
COc1cccc(C(C(=O)NC(C)(C)C)N(C(=O)CCC(=O)Nc2cc(C)on2)C(C)C)c1OC (configuration not stated)	–	·	–	–	·
CCC(=O)Nc1ccc(Cl)c(NC(=O)c2cccc(OC)c2)c1	–	–	–	80	–
CCNC(=O)[C@H]1O[C@@H](n2cnc3c(N)nc(NCCc4ccc(CCC(=O)O)cc4)nc32)[C@H](O)[C@@H]1O	63	–	–	–	·
O=C(NCC(=O)N(Cc1ccccc1)C(C(=O)NC1CCCC1)c1cccnc1)c1ccco1 (configuration not stated)	–	–	–	–	·

Compound activity from PubChem BioAssay.
